Assays:
Format in all cases: functional
[1] = system: Rattus norvegicus; assay: Antihyperglycemic activity in streptozotocin-induced diabetic Wistar rat assessed as variation in glycemia at 10 mg/kg administered via intragastric route 7 days after streptozotocin challenge measured after 5 hrs of compound administration by glucose oxidase method relative to control
Outline: (§1)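 Diabetes induced by single ip streptozotocin 50 mg/kg in 0.1 M citrate buffer pH 4.5; rats with glucose above 250 mg/dL after 7 days included. Rats 180–220 g, 6 per group. Test agent suspended in 0.05% Tween 80 in saline, given intragastrically; vehicle controls. Tail-vein blood sampled at 0 h and after dosing; glucometer reading; % change calculated from 0 h value.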

[2] = system: Rattus norvegicus; assay: Antihyperglycemic activity in streptozotocin-induced diabetic Wistar rat assessed as variation in glycemia at 10 mg/kg administered via intragastric route 7 days after streptozotocin challenge measured after 3 hrs of compound administration by glucose oxidase method relative to control; outline: as §1
[3] = system: Rattus norvegicus; assay: Hypoglycemic activity in normal Wistar rat assessed as variation in glycemia at 10 mg/kg administered via intragastric route after 5 hrs by glucose oxidase method relative to control
Outline: (§2)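 Normoglycemic rats (180–220 g), 6 per group, standard pellet diet and water ad libitum. Test agent was suspended in 0.05% Tween 80 in saline and given by gavage. Controls got vehicle at 0.5 mL/100 g. Tail-incision blood was sampled at 0 h and after dosing and read by glucometer. Glycemia change was expressed as % of the 0 h value; ANOVA with Dunnett's test versus vehicle.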

[4] = system: Rattus norvegicus; assay: Hypoglycemic activity in normal Wistar rat assessed as variation in glycemia at 10 mg/kg administered via intragastric route after 3 hrs by glucose oxidase method relative to control; outline: as §2
[5] = system: Rattus norvegicus; assay: Antihyperglycemic activity in streptozotocin-induced diabetic Wistar rat assessed as variation in glycemia at 10 mg/kg administered via intragastric route 7 days after streptozotocin challenge measured after 9 hrs of compound administration by glucose oxidase method relative to control; outline: as §1
[6] = system: Rattus norvegicus; assay: Hypoglycemic activity in normal Wistar rat assessed as variation in glycemia at 10 mg/kg administered via intragastric route after 1.5 hrs by glucose oxidase method relative to control; outline: as §2
[7] = system: Rattus norvegicus; assay: Hypoglycemic activity in normal Wistar rat assessed as variation in glycemia at 10 mg/kg administered via intragastric route after 9 hrs by glucose oxidase method relative to control; outline: as §2
[8] = system: Rattus norvegicus; assay: Antihyperglycemic activity in streptozotocin-induced diabetic Wistar rat assessed as variation in glycemia at 10 mg/kg administered via intragastric route 7 days after streptozotocin challenge measured after 7 hrs of compound administration by glucose oxidase method relative to control; outline: as §1
[9] = system: Rattus norvegicus; assay: Antihyperglycemic activity in streptozotocin-induced diabetic Wistar rat assessed as variation in glycemia at 10 mg/kg administered via intragastric route 7 days after streptozotocin challenge measured after 1.5 hrs of compound administration by glucose oxidase method relative to control; outline: as §1
[10] = system: Rattus norvegicus; assay: Hypoglycemic activity in normal Wistar rat assessed as variation in glycemia at 10 mg/kg administered via intragastric route after 7 hrs by glucose oxidase method relative to control; outline: as §2

Compound | Activity [1] | Activity [2] | Activity [3] | Activity [4] | Activity [5] | Activity [6] | Activity [7] | Activity [8] | Activity [9] | Activity [10]
CC(=O)OC[C@H]1O[C@@H](Oc2cc(O)cc3oc(=O)cc(-c4ccc(O)c(O)c4)c23)[C@H](O)[C@@H](O)[C@H]1O | -29.5% | -20.7% | -28.6% | -29.9% | -37.2% | -9.2% | -30.6% | -34.7% | -5% | -25%
CC(=O)OC[C@H]1O[C@@H](Oc2cc(O)cc3oc(=O)cc(-c4ccc(O)cc4)c23)[C@H](O)[C@@H](O)[C@H]1O | -22.7% | -24.9% | -20.9% | -17.8% | -27.1% | -10.3% | -24% | -25.2% | -11% | -27.2%
COc1ccc(Cl)cc1C(=O)NCCc1ccc(S(=O)(=O)NC(=O)NC2CCCCC2)cc1 [GLYBURIDE] | -35.9% | -35.5% | -47.6% | -30.1% | -36.7% | -8.4% | -37.1% | -35.2% | -13.7% | -41.8%
